Compounds with a hit are over-represented: about 3% of the library has one in this group of screens.
SENP8 block-1 – SENP8 protease inhibitors, primary screen, biochemical, luminescence | Sentrin-specific protease 8 (Homo sapiens), Q96LD8 | purified SENP8, Z-RLRGG-aminoluciferin cleavage | inhibition, % at 10 µM | hit rate 1.2% among 330,000 | AID 2540, 2010; in the data active = inhibition above about 50%
Apaf1 inhib – inhibitors of human Apaf-1 apoptosome, primary screen, biochemical, DEVD-Rh110 fluorescence, uHTS | reconstituted apoptosome caspase-3 activity | inhibition, % at 20 µM | hit rate 0.71% among 330,000; active = inhibition of at least 40% at 20 µM;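 also: plate controls were DMSO wells for no effect and DEVD-CHO caspase inhibitor wells for full effect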
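detection = Rh110 fluorescence intensity | test system = biochemical Apaf-1 apoptosome reconstitution | also added = cytochrome c and DEVD-Rh110 substrate | schedule = 30 min plus 50 min, RT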
SENP8 block-2 – human SENP8 protease inhibitors, primary screen, biochemical, fluorescence, Nedd8 protein substrate, uHTS | Sentrin-specific protease 8 (Homo sapiens), Q96LD8 | recombinant SENP8 | inhibition, % at 20 µM | hit rate 0.64% among 360,000; in the data active = inhibition mostly above about 40%, no sharp cut-off; inactive = mostly below about 27%
UBC13 polyUb – UBC13 polyubiquitin chain formation inhibitors, primary screen, biochemical, TR-FRET, uHTS. Ubiquitin-conjugating enzyme E2 N (Homo sapiens), P61088. inhibition, % at 20 µM. hit rate 0.47% among 330,000. AID 485273, 2010; in the data active = inhibition above about 45%, passing the limit was not always enough
Target sequence (P61088 whole entry, looked up): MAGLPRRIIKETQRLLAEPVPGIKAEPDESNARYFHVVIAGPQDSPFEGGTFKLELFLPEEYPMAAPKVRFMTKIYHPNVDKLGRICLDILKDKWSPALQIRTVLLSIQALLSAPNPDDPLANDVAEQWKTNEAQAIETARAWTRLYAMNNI
SENP7 block – SENP7 protease inhibitors, primary screen, biochemical, luminescence, uHTS. Sentrin-specific protease 7 (Homo sapiens), Q9BQF6. recombinant SENP7, Z-RLRGG-aminoluciferin luminescence, 40 min. inhibition, % at 5 µM. hit rate 1.5% among 330,000. AID 434973, 2010;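 active = inhibition above about 50% at the single test dose, limit read from the data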;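 also: plate controls were DMSO with enzyme for no effect and no enzyme buffer wells for full effect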
SENP6 inh – SENP6 protease inhibitors, primary screen, biochemical, luminescence, uHTS. Sentrin-specific protease 6 (Homo sapiens), Q9GZR1. Recombinant SENP6 catalytic domain, aminoluciferin luminescence. inhibition, % at 10 µM. hit rate 1.8% among 330,000;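 active = inhibition above about 50% at the single tested dose, limit read from the data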;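 also: plate controls were DMSO wells with enzyme for no effect and DMSO wells lacking enzyme for full effect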
Target sequence (Q9GZR1 628-1112 limits assumed): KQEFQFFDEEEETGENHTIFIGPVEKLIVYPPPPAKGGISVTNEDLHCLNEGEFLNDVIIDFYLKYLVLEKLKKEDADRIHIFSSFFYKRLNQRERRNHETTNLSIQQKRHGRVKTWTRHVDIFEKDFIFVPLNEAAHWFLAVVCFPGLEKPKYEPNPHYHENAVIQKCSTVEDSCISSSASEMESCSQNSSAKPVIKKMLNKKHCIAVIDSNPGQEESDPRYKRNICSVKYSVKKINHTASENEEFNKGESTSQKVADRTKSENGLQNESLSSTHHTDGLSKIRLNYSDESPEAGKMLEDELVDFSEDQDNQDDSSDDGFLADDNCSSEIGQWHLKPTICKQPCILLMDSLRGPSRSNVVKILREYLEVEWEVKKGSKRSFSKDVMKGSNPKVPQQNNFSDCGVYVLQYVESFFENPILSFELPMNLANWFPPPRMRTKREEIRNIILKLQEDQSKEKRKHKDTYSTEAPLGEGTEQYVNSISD
SENP8 conf – SENP8 protease inhibitors, retest, confirmation, biochemical, luminescence, single concentration; shares compounds with SENP7 block; Recombinant SENP8, Z-RLRGG-aminoluciferin luminescence, 60 min; inhibition, % at 12.5 µM; hit rate 40% among 6,200; AID 488912, 2010;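 active = mean inhibition across replicates above about 50%, limit read from the data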
SENP6 conf – SENP6 protease inhibitors, confirmation, biochemical, luminescence, single concentration | shares compounds with SENP7 block | recombinant SENP6, Z-RLRGG-aminoluciferin luminescence | inhibition, % at 12.5 µM | hit rate 58% among 6,200
SENP7 conf – SENP7 protease inhibitors, retest, confirmation, biochemical, luminescence, single concentration; shares compounds with SENP7 block; inhibition, % at 12.5 µM; AID 488917, 2010; recombinant SENP7, Z-RLRGG-aminoluciferin luminescence, 40 min; hit rate 69% among 6,200
Casp3 SENP sel – caspase-3 protease inhibitors, confirmation, selectivity assay for SENP inhibitor project, biochemical, single concentration; inhibition, % at 12.5 µM; hit rate 60% among 6,200; purified caspase-3, Z-DEVD-aminoluciferin luminescence, 60 min; shares compounds with SENP7 block;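 active = mean inhibition above about 50%, limit read from the data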;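 also: plate controls were enzyme with DMSO for no effect and wells without caspase-3 for full effect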
Luc interf – luminescence interference (SENP counter-screen). hit rate 39% among 6,200. inhibition, % at 12.5 µM. Pre-incubated SENP8/Z-RLRGG-aminoluciferin, luciferase luminescence interference. AID 488919. shares compounds with SENP7 block;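 active = mean inhibition above about 50% when retested at one dose, limit read from the data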;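 also: plate controls were DMSO wells with completed reaction for no effect and substrate without enzyme for full effect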
Starred values were filed as active, the others as inactive; i = inactive; / = not tested or not shown.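 The calls were made as follows, unless noted: active = mean inhibition above about 50% in the one-dose retest (limit read from the data); inactive = the rest.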

SMILES | SENP8 block-1 | Apaf1 inhib | SENP8 block-2 | UBC13 polyUb | SENP7 block | SENP6 inh | SENP8 conf | SENP6 conf | SENP7 conf | Casp3 SENP sel | Luc interf
O=C(O)c1ccccc1Nc1cc(Cl)c2nonc2c1[N+](=O)[O-] | 3.3 | -2.0 | 32.0 | -36.0 | -2.9 | 1.3 | / | / | / | / | /
CC(OC(=O)Cn1[nH]c(=O)c2ccccc2c1=O)C(=O)Nc1ccc(Cl)cn1 (centres undefined) | -1.2 | -2.4 | -1.3 | 6.6 | -2.5 | -11.5 | / | / | / | / | /
COC(=O)c1sc2nc3c(cc2c1N)CCCC3 | 56.7* | -5.8 | -403.7 | 2.4 | 74.9* | 20.2 | 5.1 | 72.1* | 91.3* | 76.2* | 50.9*
C/C(=N\NC(=O)c1ccccc1O)C1C(=O)c2ccccc2C1=O | 92.5* | 26.1 | 36.1 | -22.5 | 87.1* | 94.1* | 97.9* | 98.5* | 101.5* | 89.3* | 74.1*
CC(=O)Nc1ccc(-c2ccnc3c2CC(C)(C(=O)Nc2cccc(OC(F)(F)F)c2)O3)cc1 (centres undefined) | / | / | -10.4 | / | / | / | / | / | / | / | /
Cc1noc(C)c1-c1csc(N2CCC(C(N)=O)CC2)n1 | -7.9 | 11.5 | 14.8 | 19.5 | 9.4 | 21.6 | / | / | / | / | /
O=C(COc1ccc2ccccc2c1)Nc1cccnc1Cl | -4.0 | -0.7 | 6.9 | 3.2 | 12.0 | -16.6 | / | / | / | / | /
C/C(=N\NC(=O)c1ccccc1O)c1c(O)cc(C)oc1=O | 61.7* | -16.0 | -72.9 | 18.3 | 68.8* | 81.3* | 13.2 | 6.3 | 0.8 | -3.2 | -2.3
CCN1/C(=C\C(=S)Nc2ccccc2)Sc2ccccc21 | -22.6 | -3.5 | 12.2 | 9.5 | 7.2 | -27.3 | / | / | / | / | /
O=C(Nc1ccc(O)cc1)C1CCCO1 (centres undefined) | -2.6 | -2.6 | 4.7 | -0.7 | 59.9* | -4.2 | 6.3 | 9.5 | 9.1 | 3.7 | 2.6
CCc1nnc(NS(=O)(=O)c2ccc(NS(=O)(=O)c3ccccc3[N+](=O)[O-])cc2)s1 | -11.4 | 25.6 | 25.3 | -9.2 | -7.8 | -21.5 | / | / | / | / | /
Cc1ccc2nsnc2c1S(=O)(=O)N(CCO)Cc1cc2cc3c(cc2[nH]c1=O)OCCO3 | -5.1 | -13.1 | -165.0 | 0.1 | 70.8* | -32.2 | -10.0 | -6.0 | -12.8 | -1.7 | 1.5
COC(C/C=C/[C@@H](O)COCc1ccccc1)OC | -13.6 | -1.7 | 17.7 | -3.7 | 6.5 | 3.9 | / | / | / | / | /
C/C(=N/OC(=O)c1ccccc1)c1oc(C)nc1C | 48.4 | -19.0 | 20.2 | 0.1 | 78.3* | 61.8* | 66.9* | 67.0* | 89.9* | 86.9* | 52.1*
O=c1c2ccccc2nc2oc3ccccc3n12 | 74.1* | 1.5 | -24.9 | 5.8 | 80.1* | 88.2* | 44.2 | 47.7 | 69.8* | 82.5* | 15.6
CCOC(=O)[C@]12CCC=C1N(Cc1ccc(Cl)cc1Cl)C(=O)[C@H](CC(=O)NCc1cccc(C(F)(F)F)c1)C2 | / | / | 12.2 | / | / | / | / | / | / | / | /
Fc1cccc(/C=N/Nc2ccc3ccccc3n2)c1 | 91.4* | 17.6 | -107.3 | 4.6 | 94.5* | 95.3* | 93.6* | 94.2* | 100.4* | 81.7* | 39.5
CC(C)N=C1NN=C(c2ccc(F)cc2)CS1 | 73.2* | -0.4 | 4.3 | -7.0 | 78.8* | 65.0* | 84.3* | 85.1* | 99.1* | 95.8* | 89.0*
O=C(Nc1ccc(C(=O)N2CCCC2)cc1)c1ccc(F)cc1Cl | -9.1 | 10.3 | 7.1 | 0.9 | -3.2 | 2.0 | / | / | / | / | /
COc1cccc(-n2cc(-c3ccc(F)cc3)[nH]c2=S)c1 | 10.5 | 12.3 | 12.0 | 2.9 | 77.1* | 66.7* | 22.5 | 19.6 | 6.6 | 3.3 | 5.0
COc1ccc2c(=O)c(-c3nc(C)cs3)coc2c1 | 90.6* | -8.9 | -40.7 | -0.7 | 96.0* | 93.5* | -6.9 | 52.8* | 84.4* | 75.9* | 57.3*
O=C(CCc1ccccc1)c1ccc2c(c1)OCCCO2 | 21.2 | 3.3 | 13.9 | 3.6 | 41.9 | 57.9* | 42.1 | 42.4 | 76.3* | 37.8 | 37.1
OC(c1cccc(Cl)c1)c1nc(-c2cc3ccccc3o2)cs1 (centres undefined) | / | / | -10.3 | / | / | / | / | / | / | / | /
COc1ccc(CC(=O)Nc2ccc(S(=O)(=O)Nc3onc(C)c3C)cc2)cc1OC | -0.6 | -90.5 | 3.7 | 3.9 | -0.8 | -4.3 | / | / | / | / | /
CCN(CC)c1ccc(C(=O)Nc2cccc(F)c2)cc1 | 59.3* | 14.0 | -154.7 | 0.4 | 59.3* | 83.7* | 70.7* | 74.1* | 92.6* | 63.7* | 67.8*
SMILES | SENP8 block-1 | Apaf1 inhib | SENP8 block-2 | UBC13 polyUb | SENP7 block | SENP6 inh | SENP8 conf | SENP6 conf | SENP7 conf | Casp3 SENP sel | Luc interf
CC(=O)c1sc(N/N=C\c2ccccc2O)nc1C | 56.4* | -0.1 | -352.4 | -3.5 | 43.1 | 68.3* | -1.3 | 45.5 | 81.8* | 46.2 | 38.4
NS(=O)(=O)c1ccc2c(c1)C(=NO)c1cc(S(N)(=O)=O)ccc1-2 | -13.8 | 0.1 | -121.5 | -13.4 | -0.9 | 0.5 | / | / | / | / | /
O=C(Nc1cccnc1)c1cc(-c2ccc(Cl)cc2Cl)on1 | -4.2 | 0.9 | 1.7 | 4.6 | 64.1* | 15.0 | 18.5 | 20.2 | 17.1 | 18.3 | 7.5
COCCn1c(SCC(=O)Nc2ccc(OC)c(S(N)(=O)=O)c2)nc2ccccc2c1=O | 2.5 | -21.2 | 12.5 | 23.0 | -3.2 | -10.0 | / | / | / | / | /
COC(=O)c1ccccc1NC(=O)Nc1cccnc1 | 58.8* | -8.9 | -33.3 | 7.4 | 0.8 | 76.5* | 4.8 | 72.5* | 95.0* | 92.2* | 69.5*
CCCCN(C)C(=O)C1CCN(c2ccc(S(=O)(=O)N3CCOCC3)cc2[N+](=O)[O-])CC1 | -4.1 | 20.7 | 12.6 | 3.1 | -12.0 | -6.8 | / | / | / | / | /
COc1ccc(C(=O)NCCS(=O)(=O)NCc2ccc(F)cc2)cc1 | -4.1 | 11.7 | 12.9 | -5.0 | -14.5 | -6.8 | / | / | / | / | /
CCc1noc(C)c1C(=O)Nc1ccc(S(=O)(=O)N2CCC(C)CC2)cc1 | -1.1 | 14.4 | 2.2 | 1.1 | -6.0 | -6.4 | / | / | / | / | /

Assay outcomes: PubChem BioAssay, Sanford-Burnham Center for Chemical Genomics
